Laboratory results reported in the EternaBench riboswitch data.

Test system: MS2 coat protein
Test: apparent Kd, MS2 coat protein; higher = weaker binding; RNA-MaP array; FMN 200 µM where present
Method in brief: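 Stalled E. coli RNA polymerase transcribed each design on Illumina sequencing-chip clusters. The clusters were titrated with SNAP-549-labelled MS2 coat protein, starting at 0.7 or 1.5 nM and doubling up to 3 µM, first without ligand and then with constant ligand, in 100 mM Tris-HCl pH 7.5, 80 mM KCl, 4 mM MgCl2, BSA, DTT, yeast tRNA and Tween-20. Green signal was normalised to red-channel RNA signal and to the control-cluster median Fmax. The apparent Kd is the median of filtered binding-curve fits made for each cluster.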

[1] = designed as: OFF switch for flavin mononucleotide, no ligand
[2] = ligand present: flavin mononucleotide, designed as: OFF switch for flavin mononucleotide
[3] = designed as: ON switch for flavin mononucleotide, no ligand
[4] = ligand present: flavin mononucleotide, designed as: ON switch for flavin mononucleotide

Row | Sequence | apparent Kd [1] | apparent Kd [2] | apparent Kd [3] | apparent Kd [4]
1 | GAGUGUACGGAGGAUAUGUUAUACGAUGACCGAACAGAAGGCCGAACAUGAGGAUCACCCAUGUGUCUUCUAGG | 16 nM | 22.8 nM | – | –
2 | UUUAUGUCAGGAUAUGAUUAGAUCUACUUUUGUAGAUCUAAUCAGAAGGGACAUGAGGAUCACCCAUGUAGUUU | 126 nM | 236 nM | – | –
3 | ACCUCACAUGAGGAUCACCCAUGUAAGGAUAUCUUCGCUUUGACGUUGUUCUAUGCGAAGAGAAGGUACACGGC | 28.3 nM | 111 nM | – | –
4 | CGCGAUAGCAUAGGAUAUUGAUACAUGAGGAUCACCCAUGUCAACCAUGAAGCUCGAAUUGUUGACAAGAAGGAUGAGGUCGCG | – | – | 81.3 nM | 55.3 nM
5 | AGUGUCAUCGAGAAGGCCUCAACAUGAGGAUCACCCAUGUUGCCAAAAGGGAGGAUAUCGAUGAUACAGCUACGUUUCGUAGCA | – | – | 4.15 nM | 4.34 nM
6 | GGGCCGUAGUAGAAGGGAUAUACGUUAGGUAUAUCAGGAUAUACAUGAGGAUCACCCAUGUUCUAACAGUGAUAGUCCUCCCUA | 19.8 nM | 55.4 nM | – | –
7 | AUAAAAGUAGGAUAUUGACUGAUCGACAUGAGGAUCACCCAUGUGGUGCUGUGCGGUAUUCAAGAAGGGCUAAAAU | 21.8 nM | 32.2 nM | – | –
8 | UGUUGUUUAGGAUAUACAUGAGGAUCACCCAUGUGACAAAAAUAUUUUACAAAACCAUGUAGAAGGAAAUGGCA | 22.3 nM | 48.2 nM | – | –
9 | GACAUGAGGAUCACCCAUGUCCGGGCCAAAAGAAGAAAUACCAGAAGGACCGGCAGAAAUGAGCGGUAGGAUAUGGGAUUCGUG | – | – | 36.7 nM | 12.1 nM
10 | GGGCCAUAGUAGAAGGGAUAUACGAAAGGUAUAUCAGGAUAUACAUGAGGAUCACCCAUGUUCUAACAGUGAUAGUCCUCCCUA | 22.4 nM | 69.8 nM | – | –
11 | ACCUCACAUGAGGAUCACCCAUGUUAGGAUAUUAAAUAGCGCGCAAAACAGCCCUGUAUGAGAAGGAGCUGGGA | 13.6 nM | 14.8 nM | – | –
12 | ACAUGAGGAUCACCCAUGUACAUGGGUUUAAUUGUGUGUUACUAGGAUAUGUAUUUGAAUUUACAACAGAAGGAGUAUUACUGU | 621 nM | 179 nM | – | –
13 | AGAUGCAUGUAGAAGGGAGGAUCACCAGUGUACUCAGGAUAUACAUGUGGUGACAUGAGGAUCACCCAUGUAUGCCAGAAGUUC | – | – | 172 nM | 116 nM
14 | AAAAUCUAUUGAGGAUAUCGUUCUUAAAGAGAAUGAGAAGGCAAACAAUCAUGAGGACAUGAGGAUCACCCAUGUUGUGACCAU | – | – | 19.9 nM | 10.3 nM
15 | CUAUGGCAAGGAUAUCUUGGCUAGAACAUGAGGAUCACCCAUGUCUACUGUACUAAUAUCGGAGAAGGUGCUAGAA | 27.6 nM | 19.1 nM | – | –
16 | UUUUAACAUGAGGAUCACCCAUGUGAGGAUAUCGAAAUUUAUAUUAAUAUUUUUAUAACGAGAAGGCACAUUUU | 70.1 nM | 75.2 nM | – | –
17 | CGCUAAUUAAUUAUAUUAAUUGUACAGGAUAUGUAACAUGAGGAUCACCCAUGUAUUGGGUUUAAACAGAAGGGUAUAUUAGCG | 425 nM | 112 nM | – | –
18 | ACAUGAGGAUCACCCAUGUUCACAUAGGAUAUUGAUUUUAUUGGUUUUAGAAUAGUAAUUAACCUCAAGAAGGAUGCCAGUUCU | – | – | 14 nM | 11.2 nM
19 | AGGCGUAAGACAGGAUAUAGGCAGCGGGCUGGAAACGAAUACAAAGACAUGAGGAUCACCCAUGUCUAGAAGGGUCGUGGCGGG | 9.05 nM | 9.88 nM | – | –

Row | Sequence | apparent Kd [1] | apparent Kd [2] | apparent Kd [3] | apparent Kd [4]
20 | GACUGACGAGGAUAUACAUGAGGAUCACCCAUGUAAGAUCAGCGACUUCGGUCGCAAUGUAGAAGGCGUCAGUC | 28.2 nM | 326 nM | – | –
21 | CCUCUACAUGAGGAUCACCCAUGUGAGGAUAUCAAAGCCAGAGCGGAUCUCCGGCCCAUGAGAAGGUGCAUGGA | 19.8 nM | 70.8 nM | – | –
22 | AGAACAUGAGGAUCACCCAUGUAAAGGUCGGUCAAUAAGGGUGAGGAUAUGCUUAAAAUAAGGUAGCAGAAGGUGCUUGGUGCA | – | – | 713 nM | 603 nM
23 | AGUACACAUGAGGAUCACCCAUGUGAGGAUAUCGAUGUCCCAGGGCGGGUGCGGGACUCGAGAAGGCACUUGGU | 47 nM | 154 nM | – | –
24 | CCCUACGUUUCGUAGCAGUGUCAUCGAGAAGGCCCUGACAUGAGGAUCACCCAUGUUGUUACAUGGGAGGAUAUCGAUGAUCCC | – | – | 18.6 nM | 5.47 nM
25 | UUGCUCGUGUGAGGAUAUGCCGCCGUUUCGGCUGCAGAAGGUACUCUUGUACAUGAGGAUCACCCAUGUCUCUGUUGUUUCGUG | – | – | 49 nM | 43.6 nM
26 | ACCAGAACAUGAGGAUCACCCAUGUAUCUAUACCAAGCGACACAGGAUAUACAAAGCGAAAGCGGGUAGAAGGGUGAUCAUGCA | – | – | 63.5 nM | 182 nM
27 | AGCUGGUGACAGCAUCCAUCAAAACAUGAGGAUCACCCAUGUAGAAGGCUGUACGGUUACCGUACAGAGGAUAUACAAUGAUGC | 13.8 nM | 31.8 nM | – | –
28 | CAUGUACGUGAGGAUAUGGUGGCGACGAGCCGGCUAGAAGGCACAACAUGAGGAUCACCCAUGUCUUGGAUCUA | 114 nM | 374 nM | – | –
29 | AUGAGGUCAGGAUAUGCAUGGCGGGACUUGCGUCGUGGCGUGCAGAAGGGACAUGAGGAUCACCCAUGUGGAGU | 152 nM | 218 nM | – | –
30 | AAAACGGCGCGUCCCGCACCAACUACAGAAGGCCAACAUGAGGAUCACCCAUGUACAAACUAGAUGGAGGAUAUGUAGGUUCUA | – | – | 6.76 nM | 4.63 nM
31 | GGAUAGGACAGAGGAUAUACGUGCUAGAGAUACUAGCUAAAUUUCCUCACAUGAGGAUCACCCAUGUAGAAGGCUGUCCUAUCG | 15 nM | 412 nM | – | –
32 | GGUUGUCAUAGUCAUCCUUUCCGUACAUGAGGAUCACCCAUGUAGGAUAUGCUACUCUCGGUGUGGCAGAAGGGCGUGUGUCUU | 18.2 nM | 18.8 nM | – | –
33 | GCCAUCGCAUGAGGAUAUGCUCCGGUUUCCGGAGCAGAAGGCAUGUCGUUAGACAUGAGGAUCACCCAUGUAGUUAAGAUGGCA | – | – | 999 nM | 41.1 nM
34 | GGUCCUUCUGUUAGGAUAUGCUAUGGGCUUCCGCAGUAGAAGGAACAUGAGGAUCACCCAUGUCCGAUGCCGUA | – | 121 nM | – | –
35 | UUCAGCUCGUGAGGAUAUACAUGUGCUGGAAACAGCACUAAUAGAAUCACAUGAGGAUCACCCAUGUAGAAGGCACGAGCUGAG | 17.2 nM | 40.1 nM | – | –
36 | UUAUUAUGUGUAGGAUAUGCAUAUUAUUAUUAUGCAGAAGGACAUGAGGAUCACCCAUGUAUAUUGUUAUUAUAUAUUAUAUAU | 11.5 nM | 16.7 nM | – | –
37 | AAGAGUAGAGGAUAUACAUGAGGAUCACCCAUGUAAUCCGGAUAAGGAAGCAUGUCGUGUAGAAGGCUGCAUGA | 15.2 nM | 12.4 nM | – | –
